# Source: ChEMBL document CHEMBL2086252, “Syntheses and evaluation of anticonvulsant activity of novel branched alkyl carbamates” (J Med Chem, 2012)
# Calls of active or inactive are those of the source. The rule behind the calls is not given here.
# Tests used:
# [1] = test system: Mus musculus; assay: Anticonvulsant activity in albino CF1 mouse assessed as protection against maximal electroshock-induced seizures at 100 mg/kg, ip after 4 hrs; format: functional, organism-based; design: dose 100 mg/kg
# In short: (§1)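 Mice dosed ip at 30, 100 or 300 mg/kg, then tested 0.5 h and 4 h after administration in the MES or scMet test. Protection was recorded as animals protected over animals tested. Neurotoxicity was recorded as motor impairment or sedation, as animals affected over animals tested.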
# [2] = test system: Mus musculus; assay: Neurotoxicity in albino CF1 mouse assessed as minimal motor impairment at 30 mg/kg, ip after 4 hrs by rotarod test; format: toxicity, organism-based; design: dose 30 mg/kg, route intraperitoneal; details: in vivo; in short: as §1
# [3] = test system: Rattus norvegicus; assay: Anticonvulsant activity in Sprague-Dawley albino rat assessed as protection against maximal electroshock-induced seizures at 30 mg/kg, po after 4 hrs; format: functional, organism-based; design: dose 30 mg/kg
# In short: (§2)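 Rats dosed orally. Anti-MES protection was scored as animals protected over animals tested at each time after dosing. Neurotoxicity was scored as motor impairment or sedation, as animals affected over animals tested.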
# [4] = test system: Rattus norvegicus; assay: Neurotoxicity in pilocarpine-induced status epilepticus Sprague-Dawley albino rat model assessed as minimal motor impairment at 100 mg/kg, ip after 2 hrs by rotarod test; format: toxicity, organism-based; design: dose 100 mg/kg, route intraperitoneal; details: in vivo
# [5] = test system: Rattus norvegicus; assay: Neurotoxicity in pilocarpine-induced status epilepticus Sprague-Dawley albino rat model assessed as minimal motor impairment at 100 mg/kg, ip after 1 hr by rotarod test; format: toxicity, organism-based; design: dose 100 mg/kg, route intraperitoneal; details: in vivo
# [6] = test system: Rattus norvegicus; assay: Neurotoxicity in Sprague-Dawley albino rat assessed as minimal motor impairment at 30 mg/kg, po by rotarod test; format: toxicity, organism-based; design: dose 30 mg/kg, route oral; details: in vivo; in short: as §2
# [7] = test system: Mus musculus; assay: Anticonvulsant activity in albino CF1 mouse assessed as protection against subcutaneous metrazol-induced seizures at 300 mg/kg, ip after 0.5 hrs; format: functional, organism-based; design: dose 300 mg/kg; in short: as §1
# [8] = test system: Mus musculus; assay: Neurotoxicity in albino CF1 mouse assessed as minimal motor impairment at 100 mg/kg, ip after 0.5 hrs by rotarod test; format: toxicity, organism-based; design: dose 100 mg/kg, route intraperitoneal; details: in vivo; in short: as §1
# [9] = test system: Mus musculus; assay: Anticonvulsant activity in albino CF1 mouse assessed as protection against subcutaneous metrazol-induced seizures at 100 mg/kg, ip after 4 hrs; format: functional, organism-based; design: dose 100 mg/kg; in short: as §1
# [10] = test system: Mus musculus; assay: Anticonvulsant activity in albino CF1 mouse assessed as protection against subcutaneous metrazol-induced seizures at 100 mg/kg, ip after 0.5 hrs; format: functional, organism-based; design: dose 100 mg/kg; in short: as §1
# [11] = test system: Rattus norvegicus; assay: Neurotoxicity in pilocarpine-induced status epilepticus Sprague-Dawley albino rat model assessed as minimal motor impairment at 100 mg/kg, ip after 0.5 hrs by rotarod test; format: toxicity, organism-based; design: dose 100 mg/kg, route intraperitoneal; details: in vivo
# [12] = test system: Rattus norvegicus; assay: Anticonvulsant activity in Sprague-Dawley albino rat assessed as protection against maximal electroshock-induced seizures at 30 mg/kg, po after 15 mins; format: functional, organism-based; design: dose 30 mg/kg; in short: as §2
# [13] = test system: Rattus norvegicus; assay: Neurotoxicity in pilocarpine-induced status epilepticus Sprague-Dawley albino rat model assessed as minimal motor impairment at 30 mg/kg, ip after 0.25 hr by rotarod test; format: toxicity, organism-based; design: dose 30 mg/kg, route intraperitoneal; details: in vivo
# In short: (§3)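 Rat pilocarpine status epilepticus model: test carbamate given at 0 or 30 min after the first observed Racine stage 3 motor seizure, which marks SE onset. Neurotoxicity was scored within the same model.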
# [14] = test system: Rattus norvegicus; assay: Anticonvulsant activity in Sprague-Dawley albino rat assessed as protection against maximal electroshock-induced seizures at 30 mg/kg, po after 2 hrs; format: functional, organism-based; design: dose 30 mg/kg; in short: as §2
# [15] = test system: Rattus norvegicus; assay: Neurotoxicity in pilocarpine-induced status epilepticus Sprague-Dawley albino rat model assessed as minimal motor impairment at 100 mg/kg, ip after 0.25 hr by rotarod test; format: toxicity, organism-based; design: dose 100 mg/kg, route intraperitoneal; details: in vivo
# [16] = test system: Rattus norvegicus; assay: Neurotoxicity in pilocarpine-induced status epilepticus Sprague-Dawley albino rat model assessed as minimal motor impairment at 300 mg/kg, ip after 0.5 hrs by rotarod test; format: toxicity, organism-based; design: dose 300 mg/kg, route intraperitoneal; details: in vivo; in short: as §3
# [17] = test system: Mus musculus; assay: Anticonvulsant activity in albino CF1 mouse assessed as protection against maximal electroshock-induced seizures at 30 mg/kg, ip after 0.5 hrs; format: functional, organism-based; design: dose 30 mg/kg; in short: as §1
# [18] = test system: Mus musculus; assay: Neurotoxicity in albino CF1 mouse assessed as minimal motor impairment at 30 mg/kg, ip after 0.5 hrs by rotarod test; format: toxicity, organism-based; design: dose 30 mg/kg, route intraperitoneal; details: in vivo; in short: as §1
# [19] = test system: Mus musculus; assay: Anticonvulsant activity in albino CF1 mouse assessed as protection against maximal electroshock-induced seizures at 100 mg/kg, ip after 0.5 hrs; format: functional, organism-based; design: dose 100 mg/kg; in short: as §1
# [20] = test system: Rattus norvegicus; assay: Anticonvulsant activity in ip dosed Sprague-Dawley albino rat assessed as protection against pilocarpine-induced status epilepticus after 0.5 hrs; format: functional
# In short: (§4)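 Pilocarpine status epilepticus model in rats. Number and severity of convulsive seizures were observed behaviourally.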
# [21] = test system: Rattus norvegicus; assay: Anticonvulsant activity in Sprague-Dawley albino rat assessed as protection against pilocarpine-induced status epilepticus at 65 mg/kg, ip; format: functional, organism-based; design: dose 65 mg/kg; in short: as §4
# [22] = test system: Mus musculus; assay: Neurotoxicity in albino CF1 mouse assessed as minimal motor impairment at 300 mg/kg, ip after 0.5 hrs by rotarod test; format: toxicity, organism-based; design: dose 300 mg/kg, route intraperitoneal; details: in vivo; in short: as §1
# [23] = test system: Rattus norvegicus; assay: Neurotoxicity in pilocarpine-induced status epilepticus Sprague-Dawley albino rat model assessed as minimal motor impairment at 30 mg/kg, ip after 0.5 hrs by rotarod test; format: toxicity, organism-based; design: dose 30 mg/kg, route intraperitoneal; details: in vivo; in short: as §3
# [24] = test system: Mus musculus; assay: Anticonvulsant activity in albino CF1 mouse assessed as protection against maximal electroshock-induced seizures at 30 mg/kg, ip after 4 hrs; format: functional, organism-based; design: dose 30 mg/kg; in short: as §1
# [25] = test system: Rattus norvegicus; assay: Neurotoxicity in pilocarpine-induced status epilepticus Sprague-Dawley albino rat model assessed as minimal motor impairment at 300 mg/kg, ip after 2 hrs by rotarod test; format: toxicity, organism-based; design: dose 300 mg/kg, route intraperitoneal; details: in vivo; in short: as §3
# [26] = test system: Rattus norvegicus; assay: Neurotoxicity in pilocarpine-induced status epilepticus Sprague-Dawley albino rat model assessed as minimal motor impairment at 30 mg/kg, ip after 1 hr by rotarod test; format: toxicity, organism-based; design: dose 30 mg/kg, route intraperitoneal; details: in vivo; in short: as §3
# [27] = test system: Rattus norvegicus; assay: Neurotoxicity in pilocarpine-induced status epilepticus Sprague-Dawley albino rat model assessed as minimal motor impairment at 65 mg/kg, ip after 0.5 hrs by rotarod test; format: toxicity, organism-based; design: dose 65 mg/kg, route intraperitoneal; details: in vivo; in short: as §3
# [28] = test system: Mus musculus; assay: Anticonvulsant activity in albino CF1 mouse assessed as protection against subcutaneous metrazol-induced seizures at 300 mg/kg, ip after 4 hrs; format: functional, organism-based; design: dose 300 mg/kg; in short: as §1
# [29] = test system: Rattus norvegicus; assay: Neurotoxicity in pilocarpine-induced status epilepticus Sprague-Dawley albino rat model assessed as minimal motor impairment at 300 mg/kg, ip after 1 hr by rotarod test; format: toxicity, organism-based; design: dose 300 mg/kg, route intraperitoneal; details: in vivo; in short: as §3
# [30] = test system: Rattus norvegicus; assay: Neurotoxicity in pilocarpine-induced status epilepticus Sprague-Dawley albino rat model assessed as minimal motor impairment at 300 mg/kg, ip after 0.25 hr by rotarod test; format: toxicity, organism-based; design: dose 300 mg/kg, route intraperitoneal; details: in vivo; in short: as §3
# [31] = test system: Mus musculus; assay: Anticonvulsant activity in albino CF1 mouse assessed as protection against subcutaneous metrazol-induced seizures at 30 mg/kg, ip after 0.5 hrs; format: functional, organism-based; design: dose 30 mg/kg; in short: as §1
# [32] = test system: Rattus norvegicus; assay: Neurotoxicity in pilocarpine-induced status epilepticus Sprague-Dawley albino rat model assessed as minimal motor impairment at 100 mg/kg, ip after 4 hrs by rotarod test; format: toxicity, organism-based; design: dose 100 mg/kg, route intraperitoneal; details: in vivo
# [33] = test system: Rattus norvegicus; assay: Neurotoxicity in pilocarpine-induced status epilepticus Sprague-Dawley albino rat model assessed as minimal motor impairment at 30 mg/kg, ip after 2 hrs by rotarod test; format: toxicity, organism-based; design: dose 30 mg/kg, route intraperitoneal; details: in vivo; in short: as §3
# [34] = test system: Rattus norvegicus; assay: Neurotoxicity in pilocarpine-induced status epilepticus Sprague-Dawley albino rat model assessed as minimal motor impairment at 300 mg/kg, ip after 4 hrs by rotarod test; format: toxicity, organism-based; design: dose 300 mg/kg, route intraperitoneal; details: in vivo; in short: as §3
# [35] = test system: Mus musculus; assay: Neurotoxicity in albino CF1 mouse assessed as minimal motor impairment at 100 mg/kg, ip after 4 hrs by rotarod test; format: toxicity, organism-based; design: dose 100 mg/kg, route intraperitoneal; details: in vivo; in short: as §1
# [36] = test system: Rattus norvegicus; assay: Neurotoxicity in pilocarpine-induced status epilepticus Sprague-Dawley albino rat model assessed as minimal motor impairment at 30 mg/kg, ip after 4 hrs by rotarod test; format: toxicity, organism-based; design: dose 30 mg/kg, route intraperitoneal; details: in vivo; in short: as §3
# [37] = test system: Mus musculus; assay: Anticonvulsant activity in albino CF1 mouse assessed as protection against subcutaneous metrazol-induced seizures at 30 mg/kg, ip after 4 hrs; format: functional, organism-based; design: dose 30 mg/kg; in short: as §1
# [38] = test system: Mus musculus; assay: Anticonvulsant activity in albino CF1 mouse assessed as protection against maximal electroshock-induced seizures at 300 mg/kg, ip after 0.5 hrs; format: functional, organism-based; design: dose 300 mg/kg; in short: as §1
# [39] = test system: Mus musculus; assay: Anticonvulsant activity in albino CF1 mouse assessed as protection against maximal electroshock-induced seizures at 300 mg/kg, ip after 4 hrs; format: functional, organism-based; design: dose 300 mg/kg; in short: as §1
# [40] = test system: Mus musculus; assay: Neurotoxicity in albino CF1 mouse assessed as minimal motor impairment at 300 mg/kg, ip after 4 hrs by rotarod test; format: toxicity, organism-based; design: dose 300 mg/kg, route intraperitoneal; details: in vivo; in short: as §1
structure (smiles),measurement,setting,value
CCCC(COC(N)=O)C(C)C (racemic),Activity,[1],inactive
same,Activity,[2],Non-toxic
same,Activity,[3],inactive
same,Activity,[4],Non-toxic
same,Activity,[5],Toxic
same,Activity,[6],Non-toxic
same,Activity,[7],Active
same,Activity,[8],Non-toxic
same,Activity,[9],inactive
same,Activity,[10],inactive
same,Activity,[11],Toxic
same,Activity,[12],inactive
same,Activity,[13],Non-toxic
same,Activity,[14],inactive
same,Activity,[15],Toxic
same,Activity,[16],Toxic
same,Activity,[17],inactive
same,Activity,[18],Non-toxic
same,Activity,[19],Active
same,ED50,[20],107 mg/kg
same,ED97,[20],151 mg/kg
same,Activity,[21],Active
same,Activity,[22],Toxic
same,Activity,[23],Non-toxic
same,Activity,[24],inactive
same,Activity,[25],Toxic
same,Activity,[26],Non-toxic
same,Activity,[27],Non-toxic
same,Activity,[28],inactive
same,Activity,[29],Toxic
same,Activity,[30],Toxic
same,Activity,[31],inactive
same,Activity,[32],Non-toxic
same,Activity,[33],Non-toxic
same,Activity,[34],Toxic
same,Activity,[35],Non-toxic
same,Activity,[36],Non-toxic
same,Activity,[37],inactive
same,Activity,[38],Active
same,Activity,[39],inactive
same,Activity,[40],Non-toxic
